FAS-TE inh – inhibitors of human fatty acid synthase thioesterase domain; 360,000 compounds, 0.67% hits; recombinant FAS-TE, OMFH fluorogenic substrate, fluorescence endpoint; inhibition, % at 15 µM;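 active = compounds whose normalised, plate-corrected inhibition of enzyme fluorescence in the single-dose primary screen is 50% or more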;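 note: 0% = DMSO with enzyme and 100% = substrate without enzyme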
ALR inh – blocks human ALR sulfhydryl oxidase activity. purified ALR, DTT oxidation, H2O2 HRP-luminol luminescence. P55789. 290,000 compounds, 3.8% hits. inhibition, % (no concentration beside the values). AID 485317;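 active = mean replicate inhibition above about 79%, with every replicate also reaching it, limit read from the data; inconclusive = only one of the two criteria met; inactive = mean below limit and not every replicate reaching it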
UCH37 inh – human UCH37 deubiquitinating enzyme inhibition; 330,000 compounds, 0.33% hits; inhibition, % (test concentration not listed); purified proteasome/UCH37, Ub-AMC cleavage fluorescence; Q9Y5K5;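 active = mean inhibition over replicate wells above about 20%, limit read from the data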;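 note: 0% = compound-free wells with enzyme and 100% = wells lacking proteasome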
Target sequence (Q9Y5K5 whole entry, looked up): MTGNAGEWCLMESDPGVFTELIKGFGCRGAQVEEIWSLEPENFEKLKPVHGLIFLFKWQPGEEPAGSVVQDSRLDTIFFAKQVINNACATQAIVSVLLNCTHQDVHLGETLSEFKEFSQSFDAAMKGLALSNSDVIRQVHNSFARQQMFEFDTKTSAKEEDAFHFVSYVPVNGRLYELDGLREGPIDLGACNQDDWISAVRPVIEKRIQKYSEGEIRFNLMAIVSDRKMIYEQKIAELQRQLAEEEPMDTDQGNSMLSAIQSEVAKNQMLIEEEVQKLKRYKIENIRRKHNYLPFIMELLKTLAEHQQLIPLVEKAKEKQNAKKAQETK
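Material: human UCH37 enzyme supplied as purified proteasome complex / Amount: 0.15 nM proteasome as dispensed / Buffer or medium: pH 7.4 Tris-HCl (50 mM) with ovalbumin, ATP-MgCl2, DTT / Times: preincubation 30 min, reaction 25 min, room temperature / Technique: AMC fluorescence from Ub-AMC cleavage, excitation 355 nm, emission 460 nm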
Rtt109 Vps75 – inhibitors of Candida albicans Rtt109/Vps75 histone acetyltransferase. 330,000 compounds, 0.16% hits. AID 540336. purified Rtt109/Vps75, ThioGlo CoA-SH fluorescence, 4 h. Q5AAJ8. inhibition, % at 34.9 µM;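 active = inhibition of at least 50% in every replicate; inconclusive = best replicate reaches 50% inhibition but some replicates fall short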
HDAC3 inhib – inhibitors of human histone deacetylase 3; inhibition, % at 8.3 µM; O15379; AID 2718; recombinant HDAC3, fluorogenic peptide/trypsin coupled, fluorescence; 320,000 compounds, 0.15% hits; in the data active = inhibition above about 26%, passing the limit was not always enough; inconclusive = no clear call, values can overlap the other calls
PfM18AAP inh-1 – PfM18AAP enzyme inhibition; recombinant PfM18AAP, H-Glu-NHMec fluorogenic cleavage; inhibition, % at 7.35 µM; 290,000 compounds, 1.2% hits;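 active = inhibition above the campaign mean inhibition over all tested compounds plus 3 SD, cut at about 28% in these data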;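 note: 0% = plate median of test compound wells and 100% = 2 mM ZnCl2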
PfM18AAP inh-2 – PfM18AAP inhibition, confirmation. 2,400 compounds, 28% hits. shares compounds with PfM18AAP inh-1. AID 2170. recombinant PfM18AAP, H-Glu-NHMec fluorogenic cleavage. inhibition, % at 7.35 µM;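 active = mean inhibition over replicate wells above the hit cutoff set for the earlier primary screen, cut at about 29% in these data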;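 note: 0% = median of test compound wells and 100% = 2 mM ZnCl2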
CTSL1 counter – counter-screen for PFM18AAP inhibitors: confirmation of human cathepsin L inhibitors. 2,400 tested, under 10 active. AID 2178. shares compounds with PfM18AAP inh-1. inhibition, % at 5.96 µM. purified cathepsin L1, Z-Leu-Arg-MCA fluorescence;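 active = average inhibition across replicates above the hit cutoff set in the earlier primary screen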;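 note: 0% = median of test compound wells and 100% = Z-Phe-Ala-diazomethylketone 1 µM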
Target sequence (P07711 whole entry, looked up): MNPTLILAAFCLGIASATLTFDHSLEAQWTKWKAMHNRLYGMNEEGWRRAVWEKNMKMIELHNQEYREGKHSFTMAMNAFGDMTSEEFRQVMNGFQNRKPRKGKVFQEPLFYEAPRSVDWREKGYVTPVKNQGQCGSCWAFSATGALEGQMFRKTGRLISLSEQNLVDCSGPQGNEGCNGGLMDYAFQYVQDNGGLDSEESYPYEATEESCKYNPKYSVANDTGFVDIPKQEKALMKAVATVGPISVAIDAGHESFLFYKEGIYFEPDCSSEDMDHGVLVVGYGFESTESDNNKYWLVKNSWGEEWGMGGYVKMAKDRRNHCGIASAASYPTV
Starred values were filed as active, the others as inactive; ? = inconclusive; . = no result given. This is a sample that favours compounds with a hit; in the whole collection about 4.6% have one here.

SMILES	FAS-TE inh	ALR inh	UCH37 inh	Rtt109 Vps75	HDAC3 inhib	PfM18AAP inh-1	PfM18AAP inh-2	CTSL1 counter
O=C(NN=C/C=C/c1ccco1)C(O)c1ccccc1 (centres undefined)	.	.	11.3	.	.	.	.	.
CC(=NNC(=O)c1cccs1)c1cccc(NC(=O)C2CC2)c1	.	.	-4.0	.	.	.	.	.
Cc1cccc2sc(NNC(=O)c3cc(=O)c4ccccc4o3)nc12	7.7	.	.	8.8	0.0	43.9*	-0.9	-3.7
C=CCc1cccc(C=Nc2ncccc2O)c1O	.	.	3.9	.	.	.	.	.
COc1cc(C=NNc2nc(C)cc(C)n2)ccc1OC(=O)c1ccco1	.	.	7.8	.	.	.	.	.
COc1cccc(OC)c1OCc1cc(C2C3CCCC=C3C(C#N)=C(N)C2(C#N)C#N)c(C)cc1C (centres undefined)	12.6	-4.4	-4.0	1.1	9.7	36.2*	-53.7	-4.3
O=C(O)Cn1cnc2c(=S)nc[nH]c21	-1.8	43.8	.	-9.7	10.1	57.3*	-4.2	3.0
Oc1ccc(/C=N/NC(=S)Nc2cccnc2)c(O)c1O	-13.3	.	.	-3.1	.	62.1*	34.1*	1.8
Cn1c(-c2ccc(Cl)nc2)nc2ccccc21	-7.5	-2.9	-7.6	3.2	-13.2	33.6*	-51.1	-2.8
COc1ccc(OC)c(-c2c3cc(O)c(=O)cc-3oc3cc(O)c(O)cc23)c1	-37.0	80.4*	.	0.0	0.8	45.3*	25.6	4.1
Cc1ccc(C(=S)N2CCN(Cc3ccccc3)CC2)s1	11.4	-13.6	0.9	4.9	11.2	35.2*	14.2	5.2
ON=C1CCCSc2ccccc21	.	.	3.6	.	.	.	.	.
CC(=O)C(=NNc1ccccc1C)N1CCOCC1	.	.	7.6	.	.	.	.	.
CN1CC(=O)N(CC(=O)NCCc2ccc(F)cc2)c2ccccc2C1=O	-8.7	-11.2	1.7	5.4	0.1	-12.0	.	.
C=CCc1c(C)nc(C)nc1NN=Cc1ccc(F)cc1	.	.	10.5	.	.	.	.	.
Cc1ccc(SCC(=O)N(C)C2CCS(=O)(=O)C2)cc1 (centres undefined)	-2.1	-3.3	1.7	-10.2	-6.2	-0.6	.	.
COC(=O)C1=C(O)/C(=C\c2ccc(O)c(OC)c2)N=C1C	-10.7	98.9*	12.3	17.8	3.3	54.9*	-29.6	-3.2
Cc1cc(OCC(=O)ON=C(N)c2ccccc2)ccc1Br	.	.	0.0	.	.	.	.	.
CC1CCCCC1NC(=O)c1ccncc1 (centres undefined)	-5.0	-1.9	0.1	-1.9	2.1	-6.5	.	.
Cc1cc(C)nc(N/N=C/C2=C(N3CCOCC3)C(=C/c3ccccc3)/CC2)n1	20.1	27.2	.	6.7	-5.1	36.0*	-42.6	6.6
COc1cccc(-c2c(C(=O)NN=CC3CC=CCC3)nnn2-c2nonc2N)c1 (centres undefined)	.	.	3.2	.	.	.	.	.
CCCc1cc(=O)[nH]c(SCC(=O)Nc2ccc3c(c2)CCC3)n1	-2.1	-2.4	2.5	12.2	-6.6	8.6	.	.
Cc1ccc(NC(=S)C2=C(O)c3sccc3N(C)S2(=O)=O)cc1	-6.7	11.4	24.0*	14.9	10.2	48.9*	-32.3	4.5
COc1ccc(-c2csc(NC(=O)CSc3ncn[nH]3)n2)cc1OC	-39.6	48.4	2.5	6.1	14.2	66.2*	48.7*	0.1
O=C(CC1Sc2ccccc2NC1=O)Nc1cccc(C(=O)O)c1 (centres undefined)	-1.6	-1.5	4.8	-1.2	-1.3	41.3*	25.5	-3.8
SMILES	FAS-TE inh	ALR inh	UCH37 inh	Rtt109 Vps75	HDAC3 inhib	PfM18AAP inh-1	PfM18AAP inh-2	CTSL1 counter
O=C(CC(=O)N/N=C\c1ccccc1)NCCc1ccccc1	-1.7	-19.5	.	-15.7	-0.9	-10.9	.	.
CC(=NN1CCN(Cc2cccc3ccccc23)CC1)c1cccnc1	.	.	-1.2	.	.	.	.	.
N#Cc1cc(-c2ccccc2)nc(NN)n1	-0.5	-7.7	8.0	-13.5	0.9	42.6*	30.6*	6.5
CC(=O)Oc1ccc(/C=c2\sc3ncnn3c2=O)cc1	-6.7	25.1	.	3.5	2.2	34.7*	-11.4	-7.0
CCNC(=O)C(C)Sc1ccc(Cl)cc1 (centres undefined)	-5.4	-17.0	1.2	1.8	-5.0	6.3	.	.
COC(=O)c1c(NC(=O)CSc2ncnc3ccccc23)sc(C)c1C	17.9	56.9	-0.4	2.0	-0.2	.	.	.
CN(C)CCCCCCCCCCC(=O)C=NO	.	.	1.4	.	.	.	.	.
CCOC(=O)c1[nH]c2ccc(OC)cc2c1NC(=O)/C=C/c1ccc2c(c1)OCO2	-2.9	-2.3	-12.7	-7.4	5.3	-7.9	.	.
Cc1ccc(/C=N/Nc2cn[nH]c(=O)n2)o1	-11.4	-2.3	.	2.2	0.1	48.3*	5.2	3.5
O=C1ON=C(c2ccccc2)/C1=C/c1ccc(-c2ccccc2[N+](=O)[O-])o1	-4.3	-4.0	6.6	0.2	3.7	-0.4	.	.
COc1ccccc1NC(=O)CCc1nc2ccccc2s1	-1.7	-35.5	0.0	2.1	-2.5	-8.5	.	.
Oc1ccc(/C=N/n2c(COc3ccccc3)n[nH]c2=S)c(O)c1	-4.6	.	.	-4.3	5.5	33.2*	12.3	2.7
Cc1cccc(N/N=C/c2ccc(O)c(O)c2O)c1	-8.8	79.3*	.	45.3	4.8	36.1*	17.2	1.8
Cn1c(=O)[nH]c(=O)c2c1nc(NN=Cc1cccnc1)n2Cc1ccc(Cl)cc1	.	.	-211.1	.	.	.	.	.
CCOC(=O)c1ccc(CC(=O)c2ccc(O)c(O)c2O)o1	-3.6	.	10.8	?	.	48.4*	-0.2	-0.2
Cc1ccc(CNC(=O)CSc2c3c(nc4cc(Cl)ccc24)CCCC3)o1	9.1	.	8.1	0.4	-0.9	3.3	.	.
CCN(C(=O)CN1CCN(c2ccc(O)cc2)CC1)c1c(N)n(Cc2ccccc2)c(=O)[nH]c1=O	-1.0	.	1.5	-14.9	-1.2	34.9*	1.1	-3.8
CSc1nc(NCC(C)O)c2c3c(sc2n1)CN(C)CC3 (centres undefined)	-2.5	-18.7	.	-17.1	-26.2	11.3	.	.
CCNC(=S)NNC(=O)CSc1nc2ccccc2n1C	-3.4	46.7	0.1	-10.8	-1.9	31.7*	2.2	-1.0
COc1cc(C=NNC(=O)NC2CCCCC2)cc(OC)c1O	.	.	1.5	.	.	.	.	.
CC(=NOCC(=O)NN=Cc1ccc(C)cc1O)c1cccs1	.	.	-5.2	.	.	.	.	.
COc1ccc(C=C(C(C)=O)C(C)=O)cc1OC	-3.9	.	3.3	0.6	2.3	8.8	.	.
COC(=O)C1=C(C)N(Cc2ccc3c(c2)OCO3)C(=O)C1	-3.3	24.1	4.2	-6.5	-1.6	33.9*	-54.8	2.1
CN1/C(=C\C(=O)CSc2cccc[n+]2[O-])C(C)(C)c2ccccc21	-7.3	-31.2	-8.8	-18.1	-9.7	49.2*	-42.2	-4.0
O=C(c1cccc(S(=O)(=O)N2CCc3ccccc3C2)c1)N1CCN(c2ccc(O)cc2)CC1	4.2	94.6*	0.2	-0.5	0.3	35.6*	-4.8	4.2
